# Assays:
# [1] = test system: Balb/c mice; assay: Acute toxicity study; assay type: in vivo
# [2] = test system: H1299 cells; assay: Cell viability, sulforhodamine B assay; assay type: cell-based; conditions: H1299, 3 days after treatment
# How it was run: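 Sulforhodamine B assay on the lung cancer line. Cells were exposed to a range of test compound concentrations, and viability was read 3 days after treatment. DMSO-treated control cells were set to 100. Values are mean ± SD of quadruplicate wells.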
# [3] = test system: Calu3 cells; conditions: previous study ref 5; cited from earlier work
# [4] = test system: human renal cancer cell line A498 xenograft; conditions: compared with oncrasin-60 (NSC-741909); cited from earlier work
# [5] = test system: H157 cells; conditions: previous study ref 5; cited from earlier work
# [6] = Stability of stock solution; assay type: physicochemical; conditions: Solutol HS15 and ethyl alcohol
# How it was run: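 Stock solution: 70 mg prodrug or 60 mg parent drug per ml of 75% (w/v) Solutol HS15 in ethanol (about 20% v/v ethanol). It was stored in capped brown glass tubes at room temperature or 4°C. At intervals, samples were diluted 100-fold in acetonitrile/water (4/1) for C18 HPLC with UV detection at 280 nm.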
# [7] = Stability of injectable solution; assay type: physicochemical
# [8] = compared with oncrasin-60 (NSC-741909); cited from earlier work
# [9] = especially in low-pH conditions; cited from earlier work
# [10] = test system: liver functions; assay: Serum liver enzyme levels; assay type: in vivo; conditions: for serum liver enzyme activities: 25 mg/kd/day, each day for 8 days, blood 3 days after last treatment
# [11] = test system: H460 cells; conditions: previous study ref 5; cited from earlier work
# [12] = test system: liver; assay: Histopathological analysis on livers; assay type: in vivo; conditions: 150 mg/kg once, livers harvested 48 h after treatment
# How it was run: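 Mice received a single 150 mg/kg dose of test compound. Livers were harvested at 48 h, sectioned and examined histologically, with two mice per group.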
# [13] = Tissue distribution in nude mice bearing Calu3 xenograft tumors; assay type: in vivo; conditions: 24 h
# How it was run: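 Nude mice (7–8 weeks) bearing subcutaneous Calu3 xenografts, one per group, received 60 mg/kg by tail vein in Solutol HS15/ethanol/0.9% NaCl. Mice were euthanised at 24 h. Liver, lungs, kidneys, spleen, small intestine and tumour were homogenised in methanol (50 mg/ml) on ice and mixed 1:1 with acetonitrile containing 0.2% formic acid and internal standard. Samples were centrifuged at 4°C and analysed by HPLC/MS.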
# [14] = test system: H1299 cells; conditions: previous study ref 5; cited from earlier work
# [15] = Stability of powder during storage; assay type: physicochemical; conditions: for stability of powder (remaining): 37°C; for time powder stable without detectable changes: non-evacuated container
# How it was run: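 Powdered test compounds were stored at 4°C, room temperature (21°C) or 37°C. Aliquots were taken at time points and kept at −20°C. Each was dissolved in DMSO, diluted with 9 volumes of acetonitrile and analysed by C18 HPLC (acetonitrile/water gradient with 0.2% formic acid, UV 280 nm).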
# [16] = test system: KRAS-mutant lung cancer cell line H157 xenografts; conditions: cited from earlier work
# [17] = test system: Calu3 cells; assay: Cell viability, sulforhodamine B assay; assay type: cell-based, human; conditions: Calu3, 3 days after treatment
# How it was run: (§1)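 Human lung cancer cells were treated with a range of test-compound concentrations. Viability was read by sulforhodamine B assay 3 days after treatment. DMSO-treated control cells were set as 100. Values are mean ± SD of quadruplicate wells.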
# [18] = Release of NSC-743380 from esterified derivatives in PBS; assay type: physicochemical; conditions: PBS pH 7.4, 0.5 mg/ml, 37°C
# How it was run: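 Test compound was made to 0.5 mg/ml in PBS pH 7.4 containing 12% DMSO and 18% acetonitrile (diluted from a DMSO/acetonitrile stock). It was held in a 37°C water bath for up to 24 h. Aliquots were taken at 0–24 h, frozen at −20°C, diluted 50-fold in acetonitrile and run on C18 HPLC (acetonitrile/water gradient, 0.2% formic acid, UV 280 nm). Data come from one of two experiments.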
# [19] = test system: H157 cells; assay: Cell viability, sulforhodamine B assay; assay type: cell-based; conditions: H157, 3 days after treatment
# How it was run: as §1
# [20] = test system: H460 cells; assay: Cell viability, sulforhodamine B assay; assay type: cell-based; conditions: H460, 3 days after treatment
# How it was run: as §1
# [21] = 150 mg/kg i.p. daily for 3 days, 3 mice/group
# [22] = 300 mg/kg i.p. on day 1 and day 2, 3 Balb/c mice/group
# [23] = 150 mg/kg daily for 3 days, blood on day 6, surviving mice
# [24] = animals treated with oncrasin-266, 60 mg/kg i.v.
smiles,measurement,setting,value
OCc1cn(Cc2cccc(Cl)c2)c2ccccc12 [NSC-743380],survival / death of mice,[1]; [21],Two mice in the NSC-743380-treated group died on day 5
same,survival / death of mice,[1]; [22],All three mice injected with NSC-743380 died on day 3
same,anticancer activity (cell viability),[2],resistant
same,sensitivity of cells to NSC743380 therapy,[3],highly sensitive
same,anticancer activity in xenograft tumor model,[4],more effective anticancer activity
same,sensitivity of cells to NSC743380 therapy,[5],highly sensitive
same,time stable in stock solution,[6]; room temperature,at least 1 weeks
same,loss in injectable solution,"[7]; 37°C, 7 h",more than 20%
same,change in injectable solution,"[7]; room temperature, 7 h",little change
same,maximum tolerated dose / tolerability,[8],much better tolerated
same,behaviour in solutions with water,[9],tends to form dimers in solutions with water and loses activity
same,serum liver enzyme activities,[10],mostly in normal ranges
same,blood alanine transaminase (ALT),[10]; [23],about 1936 Units/L
same,sensitivity of cells to NSC743380 therapy,[11],highly sensitive
same,histopathological changes in liver,[12],liver cell damage (necrosis) was obvious
same,tissues in which NSC-743380 was detectable,[13]; [24],"liver, lungs, kidneys, and subcutaneous tumor tissue"
same,tissues in which NSC-743380 was detected,"[13]; mice treated with NSC-743380, 60 mg/kg i.v.","lungs, intestine, and subcutaneous tumor tissue"
same,sensitivity of cells to NSC743380 therapy,[14],resistant
same,stability of powder (remaining),[15]; over 14 days,< 5%
same,in vivo tumor suppression,[16],significant in vivo tumor suppression
"O=C(CC1CCCCC1)OCc1cn(Cc2cccc(Cl)c2)c2ccccc12 [oncrasin-266, [1-(3-chlorobenzyl)-1H-indol-3-yl]methyl 2-cyclohexylacetate]",survival / death of mice,[1]; [21],none of the oncrasin-266-treated mice died
same,survival / death of mice,[1]; [22],one died on day 4 and the remaining two survived for at least 2 weeks
same,tolerability in vivo,"[1]; 150-300 mg/kg i.p., mice",better tolerated than NSC-743380
same,anticancer activity (cell viability),[2],resistant
same,time stable in stock solution,[6]; 4°C,at least 4 weeks
same,time stable in stock solution,[6]; room temperature,at least 2 weeks
same,anticancer activity (cell viability),[17],equivalent anticancer activity as NSC743380
same,release of NSC-743380 from oncrasin-266,"[7]; injectable solution, 7 hours, 37°C",higher than 10%
same,oncrasin-266 hydrolyzed to release NSC-743380,"[7]; injectable solution, within 7 hours, room temperature",about 10%
same,time to complete the release of NSC-743380,[18],about 6 hours
same,anticancer activity (cell viability),[19],equivalent anticancer activity as NSC743380
same,serum liver enzyme activities,[10],mostly in normal ranges
same,blood alanine transaminase (ALT),[10]; [23],about 115 Units/L
same,blood alkaline phosphatase (ALP),[10]; [23],~50 Units/L
same,histopathological changes in liver,[12],no obvious changes
same,oncrasin-266 detected in the liver,[13]; [24],high concentration
same,time powder stable without detectable changes,[15]; 4°C,at least 90 days
same,stability of powder (remaining),[15]; by day 90,< 5%
same,time powder stable without detectable changes,[15]; room temperature,at least 90 days
same,anticancer activity (cell viability),[20],equivalent anticancer activity as NSC743380

# Reference: paper PMC4172508 (Bioorganic & medicinal chemistry, 2014)
